# Assay results published in the RNAGym collection of RNA variant scans (doi:10.1002/anie.201605470).
# B1: Osa-1-4 twister ribozyme (parent)
# chain: CCGCCUAACACUGCCAAUGCCGGUCCCAAGCCCGGAUAAAAGUGGAGGGGGCGG
# Variants of: B1
# Experiment: self-cleavage, relative activity (ratio to wild type); higher = more cleavage; co-transcriptional
# Summary of the method: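 Relative activity is the fraction cleaved divided by that of the wild-type ribozyme. The library came from a DNA template for a 54-nucleotide Oryza sativa twister ribozyme, doped at the 48 positions downstream of the cleavage site with 97 % wild-type base and 1 % of each other base. After 2 h of in vitro transcription at 37 °C with co-transcriptional self-cleavage, the RNA was reverse-transcribed with a template-switching oligonucleotide, amplified by PCR and deep-sequenced, and reads with or without upstream sequence gave the cleavage status.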
row,Variant,self-cleavage
1,CCGCCUAACACUGCCAAUGCCGGUCCCAAGCCCGGAUAAAAAUGGAGUGGGCGG,0.05
2,CCGCCUAACACUGCCAAUGCCGGUCCCAAGCCCGGAUAAAAAUGGAGGAGGCGG,0.07
3,CCGCCUAACACUGCCAAUGCCGGUCCCAAGCCCGGAUAAAAAUGGAGGCGGCGG,0.07
4,CCGCCUAACACUGCCAAUGCCGGUCCCAAGCCCGGAUAAAAAUGGAGGUGGCGG,0.06
5,CCGCCUAACACUGCCAAUGCCGGUCCCAAGCCCGGAUAAAAAUGGAGGGAGCGG,0.45
6,CCGCCUAACACUGCCAAUGCCGGUCCCAAGCCCGGAUAAAAAUGGAGGGCGCGG,0.64
7,CCGCCUAACACUGCCAAUGCCGGUCCCAAGCCCGGAUAAAAAUGGAGGGUGCGG,0.83
8,CCGCCUAACACUGCCAAUGCCGGUCCCAAGCCCGGAUAAAAAUGGAGGGGACGG,0.28
9,CCGCCUAACACUGCCAAUGCCGGUCCCAAGCCCGGAUAAAAAUGGAGGGGCCGG,0.06
10,CCGCCUAACACUGCCAAUGCCGGUCCCAAGCCCGGAUAAAAAUGGAGGGGUCGG,0.1
11,CCGCCUAACACUGCCAAUGCCGGUCCCAAGCCCGGAUAAAAAUGGAGGGGGCAG,0.58
12,CCGCCUAACACUGCCAAUGCCGGUCCCAAGCCCGGAUAAAAAUGGAGGGGGCCG,0.1
13,CCGCCUAACACUGCCAAUGCCGGUCCCAAGCCCGGAUAAAAAUGGAGGGGGCUG,0.19
14,CCGCCUAACACUGCCAAUGCCGGUCCCAAGCCCGGAUAAAAAUGGAGGGGGCGA,0.76
15,CCGCCUAACACUGCCAAUGCCGGUCCCAAGCCCGGAUAAAAAUGGAGGGGGCGC,0.82
16,CCGCCUAACACUGCCAAUGCCGGUCCCAAGCCCGGAUAAAAAUGGAGGGGGCGU,0.8
17,CCGCCUAACACAGCCAAUGCCGGUCCCAAGCCCGGAUAAAAAUGGAGGGGGCGG,0.15
18,CCGCCUAACACCGCCAAUGCCGGUCCCAAGCCCGGAUAAAAAUGGAGGGGGCGG,0.1
19,CCGCCUAACACGGCCAAUGCCGGUCCCAAGCCCGGAUAAAAAUGGAGGGGGCGG,0.09
20,CCGCCUAACACUGCCAAAGCCGGUCCCAAGCCCGGAUAAAAAUGGAGGGGGCGG,0.71
21,CCGCCUAACACUGCCAACGCCGGUCCCAAGCCCGGAUAAAAAUGGAGGGGGCGG,0.44
22,CCGCCUAACACUGCCAAGGCCGGUCCCAAGCCCGGAUAAAAAUGGAGGGGGCGG,0.66
23,CCGCCUAACACUGCCAAUGCCGGACCCAAGCCCGGAUAAAAAUGGAGGGGGCGG,0.05
24,CCGCCUAACACUGCCAAUGCCGGCCCCAAGCCCGGAUAAAAAUGGAGGGGGCGG,0.06
25,CCGCCUAACACUGCCAAUGCCGGGCCCAAGCCCGGAUAAAAAUGGAGGGGGCGG,0.03

row,Variant,self-cleavage
1,CCGCCUAACACUGCCAAUGCCGGUCCCAAGCCCGGAAAAAAAUGGAGGGGGCGG,0.51
2,CCGCCUAACACUGCCAAUGCCGGUCCCAAGCCCGGACAAAAAUGGAGGGGGCGG,0.88
3,CCGCCUAACACUGCCAAUGCCGGUCCCAAGCCCGGAGAAAAAUGGAGGGGGCGG,0.89
4,CCGCCUAACACUGCCAAUGCCGGUCCCAAGCCCGGAUAAAAAAGGAGGGGGCGG,0.16
5,CCGCCUAACACUGCCAAUGCCGGUCCCAAGCCCGGAUAAAAACGGAGGGGGCGG,0.11
6,CCGCCUAACACUGCCAAUGCCGGUCCCAAGCCCGGAUAAAAAGGGAGGGGGCGG,0.16
7,CCGCCUAACACUGCCAAUGCCGGUCCCAAGCCCGGAUAAAACUGGAGGGGGCGG,0.4
8,CCGCCUAACACUGCCAAUGCCGGUCCCAAGCCCGGAUAAAACUAGAGGGGGCGG,0.24
9,CCGCCUAACACUGCCAAUGCCGGUCCCAAGCCCGGAUAAAACUCGAGGGGGCGG,0.19
10,CCGCCUAACACUGCCAAUGCCGGUCCCAAGCCCGGAUAAAACUUGAGGGGGCGG,0.11
11,CCGCCUAACACUGCCAAUGCCGGUCCCAAGCCCGGAUAAAACUGAAGGGGGCGG,0.06
12,CCGCCUAACACUGCCAAUGCCGGUCCCAAGCCCGGAUAAAACUGCAGGGGGCGG,0.06
13,CCGCCUAACACUGCCAAUGCCGGUCCCAAGCCCGGAUAAAACUGUAGGGGGCGG,0.05
14,CCGCCUAACACUGCCAAUGCCGGUCCCAAGCCCGGAUAAAACUGGAAGGGGCGG,0.06
15,CCGCCUAACACUGCCAAUGCCGGUCCCAAGCCCGGAUAAAACUGGACGGGGCGG,0.06
16,CCGCCUAACACUGCCAAUGCCGGUCCCAAGCCCGGAUAAAACUGGAUGGGGCGG,0.06
17,CCGCCUAACACUGCCAAUGCCGGUCCCAAGCCCGGAUAAAACUGGAGAGGGCGG,0.05
18,CCGCCUAACACUGCCAAUGCCGGUCCCAAGCCCGGAUAAAACUGGAGCGGGCGG,0.07
19,CCGCCUAACACUGCCAAUGCCGGUCCCAAGCCCGGAUAAAACUGGAGUGGGCGG,0.04
20,CCGCCUAACACUGCCAAUGCCGGUCCCAAGCCCGGAUAAAACUGGAGGAGGCGG,0.06
21,CCGCCUAACACUGCCAAUGCCGGUCCCAAGCCCGGAUAAAACUGGAGGCGGCGG,0.07
22,CCGCCUAACACUGCCAAUGCCGGUCCCAAGCCCGGAUAAAACUGGAGGUGGCGG,0.05
23,CCGCCUAACACUGCCAAUGCCGGUCCCAAGCCCGGAUAAAACUGGAGGGAGCGG,0.14
24,CCGCCUAACACUGCCAAUGCCGGUCCCAAGCCCGGAUAAAACUGGAGGGCGCGG,0.15
